Laboratory results as given in ChEMBL document CHEMBL1138022, “Structurally simplified macrolactone analogues of halichondrin B” (Bioorg Med Chem Lett, 2004).

Tests used:
P388 = test: Fold resistance calculated as the inhibition concentration ratio between retrovirally transformed P388/VMDRC.04 and parental P388 cells; type: functional
Procedure, shortened: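 P-glycoprotein-mediated efflux assessed in murine P388/VMDRC.04, a retrovirally transformed multidrug-resistant subline of P388/S leukemia cells, alongside parental P388 cells. Growth inhibition IC50 was measured in each line. Fold resistance is the IC50 ratio of P388/VMDRC.04 to parental P388.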

U-937 = test: In vitro inhibitory concentration required to inhibit the growth of U937 cells was determined by mitotic block reversibility assay; type: functional; conditions: Homo sapiens
Procedure, shortened: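 Reversibility assay in human histiocytic lymphoma U937 cells. After drug washout, flow cytometry scored whether a complete mitotic block was still maintained 10 h later.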

DLD-1 = test: In vitro inhibitory concentration required to inhibit the growth of DLD-1 cells under continuous exposure conditions for 3-4 days; type: functional, cell-based; conditions: Homo sapiens
Procedure, shortened: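 Human colon cancer DLD-1 cells were exposed to compound continuously for 3–4 days and growth inhibition was measured. IC50 is given ± SEM, with n the number of experiments.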

Row | Structure (SMILES) | FR (P388) | IC99 (U-937) | IC50 (DLD-1)
1 | C=C1C2C[C@@H]3O[C@H](C[C@@H](O)CO)[C@H](OC)[C@H]3OC(=O)C[C@H]3CC[C@@H]4OC5[C@H]6O[C@H]7C[C@](CC[C@H]8CC(=C)[C@H](CC[C@@H](C[C@H]1C)O2)O8)(OC6[C@H]4O3)O[C@H]57 | 9.3 | 0.02 µM | 0.67 nM
2 | C=C1C[C@@H]2CC[C@@]34C[C@@H]5O[C@@H]6C(O[C@H]7CC[C@H](CC(=O)O[C@@H]8[C@@H](OC)[C@@H](C[C@H](O)CO)O[C@H]8C[C@H]8O[C@@H](CC[C@@H]1O2)C[C@@H](C)C8=C)O[C@@H]7[C@@H]6O3)[C@H]5O4 | 6.2 | 0.015 µM | 0.67 nM
